AF4-AF9 inh = blocks AF4 peptide binding to human AF9 | P42568 | AlphaScreen, biotin-AF4 peptide binding to FLAG-AF9 | inhibition, % at 10 µM | hit rate 0.47% among 350,000 | AID 651704;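 active means every replicate reaching a set inhibition limit, whatever the replicate mean, cut at about 25% in these data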
S100A4 MyoIIA = S100A4-myosin IIA interaction inhibition; P26447; S100A4/TAMRA-MyoIIA peptide fluorescence polarization; inhibition, % at 10.7 µM; hit rate 0.14% among 360,000; AID 652163;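 active means mean inhibition of at least 70% across replicates, with every replicate also reaching that level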
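Compound dosing: one dose per compound; test system: human S100A4 monomer with TAMRA-labelled myosin IIA peptide; probe or stimulus: TAMRA-labelled myosin IIA heavy-chain peptide probe, 5 nM; medium: HEPES buffer with Ca2+, pH 7.2; schedule: 5 min incubation before reading; benchmarks: neutral control DMSO, positive control TFP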
RAD52 anneal inh = inhibitors of human RAD52 DNA annealing. P43351. recombinant RAD52 DNA annealing, FRET fluorescence. inhibition, % at 18.7 µM. hit rate 0.46% among 360,000. AID 651710;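 active means every replicate showing at least 50% inhibition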
INS-1E GSIS act = primary screen for activators of insulin secretion dependent on glucose, INS-1E cells, GLuc reporter luminescence | INS-1E GLuc reporter insulin secretion, 2-3 h | activation, % at 16.6 µM | hit rate 0.61% among 370,000;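 active means lowest replicate activation of at least 40%, so every replicate reaches that level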
ERAP1 HTS inh = blocks human ERAP1 aminopeptidase activity; hit rate 0.15% among 340,000; inhibition, % at 10.7 µM; recombinant ERAP1, Leu-AMC fluorescence, 60 min; Q9NZ08;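 active means mean replicate inhibition of at least 30%, or all replicates individually reaching that 30% level; inactive means mean below 30% and not every replicate reaching it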
Target sequence (Q9NZ08 whole entry, looked up): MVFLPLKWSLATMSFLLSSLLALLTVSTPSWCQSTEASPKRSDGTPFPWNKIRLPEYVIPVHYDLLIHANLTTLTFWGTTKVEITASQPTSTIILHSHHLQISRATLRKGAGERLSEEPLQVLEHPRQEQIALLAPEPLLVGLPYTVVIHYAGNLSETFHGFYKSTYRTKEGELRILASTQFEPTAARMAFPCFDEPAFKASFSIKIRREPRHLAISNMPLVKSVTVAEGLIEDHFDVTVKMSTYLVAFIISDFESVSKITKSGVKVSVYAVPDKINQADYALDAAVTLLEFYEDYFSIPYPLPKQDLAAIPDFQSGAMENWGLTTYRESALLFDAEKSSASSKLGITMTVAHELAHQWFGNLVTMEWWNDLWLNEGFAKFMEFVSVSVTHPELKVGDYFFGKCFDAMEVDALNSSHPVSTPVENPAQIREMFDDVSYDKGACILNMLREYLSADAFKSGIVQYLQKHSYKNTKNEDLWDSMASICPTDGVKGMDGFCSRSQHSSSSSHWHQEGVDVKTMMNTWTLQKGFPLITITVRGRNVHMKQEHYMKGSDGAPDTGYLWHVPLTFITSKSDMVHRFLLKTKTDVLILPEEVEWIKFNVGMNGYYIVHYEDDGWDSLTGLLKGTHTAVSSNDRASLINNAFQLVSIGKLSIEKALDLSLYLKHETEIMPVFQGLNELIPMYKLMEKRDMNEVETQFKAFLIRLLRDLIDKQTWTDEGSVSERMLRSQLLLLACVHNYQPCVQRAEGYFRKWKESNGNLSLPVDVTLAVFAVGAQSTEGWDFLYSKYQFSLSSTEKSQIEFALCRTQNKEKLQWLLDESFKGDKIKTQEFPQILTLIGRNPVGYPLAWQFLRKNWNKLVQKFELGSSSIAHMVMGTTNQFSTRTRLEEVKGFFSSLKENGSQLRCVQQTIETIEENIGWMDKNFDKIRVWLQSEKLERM
Hits are given with their value; . = inactive; / = not tested or not shown. Most compounds without a hit are left out; they make up all but 1.5% or so of the library.

SMILES | AF4-AF9 inh | S100A4 MyoIIA | RAD52 anneal inh | INS-1E GSIS act | ERAP1 HTS inh
CCc1nc2c(nnn2Cc2ccc(F)cc2)c(=O)[nH]1 | / | . | . | 60 | .
Cc1ccc(OCC(=O)NC(C)c2ccccc2)cc1 (stereo not given) | . | . | . | 46.9 | .
CN(C)CCNc1cccc2sc3ccc(O)cc3c(=O)c12 | 38 | . | . | / | .
CN(C)CCCN(C(=O)c1ccc2ccccc2c1)c1nc2cc3c(cc2s1)OCO3 | 33 | . | . | . | .
CC(=O)N1[C@@H]2CN(CC(F)(F)F)C[C@H]1C2c1ccccc1 (stereo not given in full) | / | / | / | . | /
O=C(COc1nncc2ccccc12)NCC(F)(F)F | . | . | . | 44 | .
Cc1ccc(CNc2nc(NCc3ccccc3)nc3ccsc23)c(C)c1 | . | . | . | 195.7 | .
CCOC(=O)CC1=NN(c2ccccc2)C(=O)C1=c1sc(=C2SC(C)=C(C)N2CC)c(=O)n1CC | 39.6 | . | . | . | /
COc1ccc(C2C3=C(CCCC3=O)N(CC(=O)O)C3=C2C(=O)CCC3)cc1Br | . | . | . | . | .
O=C(Nc1ccc2c(c1)OCCO2)c1ccc(Cl)c([N+](=O)[O-])c1 | / | / | / | . | /
CCCC#Cc1ccc(CC[C@H]2O[C@H]3CC[C@@H](CO)O[C@H]3C[C@H]2NC(=O)c2cnccn2)cc1 | . | . | . | / | .
N#Cc1c(NC(=O)c2cccc(S(=O)(=O)Nc3ccc(C(=O)O)cc3)c2)sc2c1CCCC2 | . | . | . | . | 42.6
C[C@H]1CN([C@@H](C)CO)C(=O)Cc2cc(N(C)C)ccc2O[C@H]1CN(C)Cc1ccc(-c2ccccc2)cc1 | 44 | . | . | . | .
CC1=CC(C)(C)n2c(O)c(N=N)c3cc(C)cc1c32 | 26 | . | . | / | .
CCOC(=O)C1=C(COC(=O)Cc2ccccc2F)NC(=O)NC1C (stereo not given) | . | . | . | 42.4 | .
COc1ccc(C(=O)Nc2ccccc2C(=O)Nc2ccncc2)cc1 | . | . | . | 45 | .
CCCN1C[C@H](C)[C@@H](OC)CN(C)C(=O)c2ccc(NC(=O)c3cccc(F)c3)cc2OC[C@H]1C | 45 | . | . | . | .
COCC(=O)Nc1ccc2c(c1)C(=O)N(C)[C@H]1CC[C@H](CC(=O)Nc3cn(C)nc3C)O[C@@H]1CO2 | / | / | / | . | /
N#Cc1nc(COc2ccccc2Cl)oc1N1CCCCCC1 | . | . | . | . | .
CC1CCC(C(C)C)C(OC(=O)C[n+]2cc(-c3ccc(Cl)cc3)n3c2CCCCC3)C1 (stereo not given) | . | . | . | 111 | .
CCCC(=O)Nc1ccc2c(c1)OC[C@H](C)NC[C@H](C)[C@H](OC)CN(C)C2=O | . | 101 | . | . | /
CCCNC(=O)Nc1ccc2c(c1)C(=O)N(C)C[C@@H](OC)[C@@H](C)CN[C@@H](C)CO2 | . | 111 | . | . | .
C[C@@H]1CN([C@@H](C)CO)C(=O)Cc2cc(N(C)C)ccc2O[C@@H]1CN(C)Cc1ccc(Oc2ccccc2)cc1 | 38 | . | . | . | .
COc1ccc(NC(=O)CCCN2C(=O)CN(C)C2=O)c(OC)c1 | 33 | . | . | / | .
CCCCOC(=O)c1cc(=O)[nH]c2ccccc12 | . | . | . | 58 | .
SMILES | AF4-AF9 inh | S100A4 MyoIIA | RAD52 anneal inh | INS-1E GSIS act | ERAP1 HTS inh
CC1CCCCC1NC(=O)Cn1nc(-c2ccccc2)ccc1=O (stereo not given) | 27 | . | . | . | .
CO[C@H]1CN(C)C(=O)c2ccc(NC(C)=O)cc2OC[C@@H](C)N(Cc2cc(F)ccc2F)C[C@H]1C | . | . | . | . | .
C/C(=N\NC(=S)NC(C)C)c1ccccc1 | . | . | . | 54 | .
CN1CCN(CCC(=O)N2c3ccccc3Sc3ccc(Cl)cc32)CC1 | / | . | . | . | .
O=C(O)c1ccc(S(=O)(=O)NCc2ccc3c(c2)OCO3)cc1 | . | . | . | 43 | .
C[C@@H](c1ccccc1)N1C[C@@H](COCc2ccccc2)Oc2cc(N3CC[C@H](N(C)C)C3)ccc2S1(=O)=O | . | . | . | . | .
C[C@H]1CN(C)C(=O)Cc2ccccc2O[C@@H]1CN(C)S(C)(=O)=O | / | / | / | . | /
COc1ccc(OC)c(N/C(=N/c2nc(C)cc(C)n2)NC(C)=O)c1 | 27.1 | . | . | . | .
CO[C@@H]1CN(C)C(=O)c2ccc(NC(C)=O)cc2OC[C@H](C)N(Cc2cc(F)ccc2F)C[C@@H]1C | . | 105 | . | . | .
COc1ccc(NC(=O)N2CCCCN3[C@H](CO)[C@@H](c4ccc(-c5ccccc5F)cc4)[C@@H]3C2)cc1 | . | . | 56 | . | .
CC(=O)N(C)C[C@H]1Oc2c(N)cccc2C(=O)N(C)C[C@@H]1C | / | / | / | . | /
COc1nc(Nc2nc3ccccc3c(=O)[nH]2)nc2ccc(C)cc12 | . | . | . | . | .
COc1ccc2c3c(n(C)c2c1)[C@@H](CO)NCC31CN(CC2CCOCC2)C1 | 32 | . | 75 | . | .
CC(=O)Nc1ccc(NC(=O)CNC(=O)c2sc3ccccc3c2Cl)cc1 | . | . | . | . | .
O=C(CCCC(=O)c1ccccc1)NCc1ccccc1 | . | . | . | 40 | .
O=S(=O)(O)c1cc(O)c(N=Nc2ccc(O)cc2O)c2ccccc12 | 34.2 | . | . | . | .
Cc1cccc(C)c1NC(=O)CSc1nnc(NC(=O)c2ccccc2C(=O)O)s1 | . | . | . | . | 45
O=C(NCc1ccccc1Cl)c1cc(=O)[nH]c2ccccc12 | . | . | . | . | 48
COc1ccccc1NCCC(=O)O | . | . | . | . | .
CN1CCCCN2[C@H](CO)[C@@H](c3ccc(/C=C/c4ccccc4)cc3)[C@H]2C1 | . | . | 53 | . | .
CC(=O)/C=C/c1ccccc1O | . | . | . | . | .
COc1ccc(NC(=O)N(C)C[C@@H]2OCCCC[C@H](C)Oc3ccc(NS(=O)(=O)c4ccc(OC)cc4)cc3C(=O)N([C@H](C)CO)C[C@H]2C)cc1 | . | . | . | . | .
CN1CCCCN2[C@H](CO)[C@@H](c3ccc(-c4ccccc4)cc3)[C@@H]2C1 | . | . | . | . | .
C[C@@H]1CCCCO[C@@H](CN(C)Cc2ccc(C(=O)Nc3ccccc3N)cc2)[C@@H](C)CN([C@H](C)CO)C(=O)c2cc(NC(=O)Cc3ccccc3)ccc2O1 | . | . | . | . | .
C[C@@H]1CN([C@@H](C)CO)C(=O)c2cc(NC(=O)C3CCCCC3)ccc2O[C@H]1CN(C)Cc1ccc(-c2ccccc2)cc1 | . | . | . | . | .
CNC[C@@H]1OCCCC[C@H](C)Oc2ccc(NS(=O)(=O)c3ccc(C)cc3)cc2C(=O)N([C@H](C)CO)C[C@H]1C | . | . | . | . | .
CCc1cc(C(=O)OC)c(NC(=O)CN2CCN(C(=O)c3ccco3)CC2)s1 | . | . | . | . | .

Compound activity (PubChem)
